Measurements from ChEMBL document CHEMBL3608272, “Design, synthesis and anticancer properties of novel oxa/azaspiro[4,5]trienones as potent apoptosis inducers through mitochondrial disruption” (2015).
Calls of active or inactive are those of the source. The rule behind the calls is not given here.

What was measured:
[1] = system: MCF7; assay: Induction of cell cycle arrest in human MCF7 cells assessed as accumulation at G0/G1 phase at 0.5 uM incubated for 48 hrs by propidium iodide staining based flow cytometry (reference value: 77.79%); assay type: functional
Summary of the method: (§1)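 MCF-7 cells were treated 48 h, harvested, washed in PBS, fixed in ice-cold 70% ethanol and stained with propidium iodide. Phase distribution was measured by flow cytometry and compared with untreated cells.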

[2] = system: MCF7; assay: Induction of cell cycle arrest in human MCF7 cells assessed as accumulation at G2/M phase at 1 uM incubated for 48 hrs by propidium iodide staining based flow cytometry (reference value: 11.98%); assay type: functional; summary of the method: as §1
[3] = system: MCF7; assay: Induction of cell cycle arrest in human MCF7 cells assessed as accumulation at sub G1 phase at 0.5 uM incubated for 48 hrs by propidium iodide staining based flow cytometry (reference value: 2.75%); assay type: functional; summary of the method: as §1
[4] = system: MCF7; assay: Induction of apoptosis in human MCF7 cells assessed as increase in p21 protein levels at 1 uM incubated for 48 hrs by Western blot method; assay type: functional, cell-based
Summary of the method: (§2)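 MCF-7 cells were treated for 48 h and lysed in ice-cold RIPA buffer with PMSF, aprotinin, leupeptin, pepstatin and NaF. Protein was quantified by Bradford, and 50 µg per lane was run on 12% SDS-PAGE and transferred to PVDF. Membranes were blocked 2 h in TBST with 5% blocking powder, probed with primary antibody overnight and HRP secondary for 1 h at room temperature, then detected by chemiluminescence.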

[5] = system: MCF7; assay: Induction of apoptosis in human MCF7 cells assessed as increase in p27 protein levels at 1 uM incubated for 48 hrs by Western blot method; assay type: functional, cell-based; summary of the method: as §2
[6] = system: MCF7; assay: Induction of cell cycle arrest in human MCF7 cells assessed as accumulation at S phase at 0.5 uM incubated for 48 hrs by propidium iodide staining based flow cytometry (reference value: 0.99%); assay type: functional; summary of the method: as §1
[7] = system: DU-145; assay: Anti-proliferative activity against human DU145 cells incubated for 48 hrs by SRB assay; assay type: functional; conditions: DU-145, 48 h
Summary of the method: (§3)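 SRB assay. Cells in DMEM with 10% FBS were seeded and grown 24 h at 37 °C in CO2. Compounds were diluted from a 10 mM DMSO stock to 1, 5 and 10 µM, with DMSO at most 0.1%, and exposed 48 h. Cells were fixed with 10% TCA for 60 min at 4 °C and stained 20 min at room temperature with 0.4% SRB in 1% acetic acid. Dye was eluted with 10 mM trizma base and absorbance read at 540 nm. Run in triplicate; GI50 given as mean ± SD of three determinations.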

[8] = system: MCF7; assay: Induction of apoptosis in human MCF7 cells assessed as early apoptotic cells levels at 0.5 uM incubated for 48 hrs by Annexin V-FITC and propidium iodide staining based flow cytometry (reference value: 3.57%); assay type: functional
[9] = system: MCF7; assay: Induction of apoptosis in human MCF7 cells assessed as viable cells levels at 1 uM incubated for 48 hrs by Annexin V-FITC and propidium iodide staining based flow cytometry (reference value: 92.5%); assay type: functional
[10] = system: MCF7; assay: Induction of ROS generation in human MCF7 cells at 1 uM incubated for 48 hrs by DCFDA dye based flow cytometry (reference value: 1.2%); assay type: functional
[11] = system: MCF7; assay: Induction of cell cycle arrest in human MCF7 cells assessed as accumulation at sub G1 phase at 1 uM incubated for 48 hrs by propidium iodide staining based flow cytometry (reference value: 2.75%); assay type: functional; summary of the method: as §1
[12] = system: MCF7; assay: Induction of apoptosis in human MCF7 cells assessed as necrotic cells levels at 1 uM incubated for 48 hrs by Annexin V-FITC and propidium iodide staining based flow cytometry (reference value: 0.86%); assay type: functional
[13] = system: MCF7; assay: Induction of apoptosis in human MCF7 cells assessed as late apoptotic cells levels at 1 uM incubated for 48 hrs by Annexin V-FITC and propidium iodide staining based flow cytometry (reference value: 3.08%); assay type: functional
[14] = system: A549; assay: Anti-proliferative activity against human A549 cells incubated for 48 hrs by SRB assay; assay type: functional; conditions: A549, 48 h
[15] = system: MCF7; assay: Anti-proliferative activity against human MCF7 cells incubated for 48 hrs by SRB assay; assay type: functional; conditions: MCF7, 48 h; summary of the method: as §3
[16] = system: MCF7; assay: Induction of apoptosis in human MCF7 cells assessed as necrotic cells levels at 0.5 uM incubated for 48 hrs by Annexin V-FITC and propidium iodide staining based flow cytometry (reference value: 0.86%); assay type: functional
[17] = system: MCF7; assay: Induction of apoptosis in human MCF7 cells assessed as viable cells levels at 0.5 uM incubated for 48 hrs by Annexin V-FITC and propidium iodide staining based flow cytometry (reference value: 92.5%); assay type: functional
[18] = system: MCF7; assay: Induction of cell cycle arrest in human MCF7 cells assessed as accumulation at S phase at 1 uM incubated for 48 hrs by propidium iodide staining based flow cytometry (reference value: 0.99%); assay type: functional; summary of the method: as §1
[19] = system: MCF7; assay: Reduction in mitochondrial membrane potential in human MCF7 cells at 0.5 and 1 uM incubated for 48 hrs by JC1 dye staining based flow cytometry; assay type: functional, cell-based
Summary of the method: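 MCF-7 cells (1 × 10^6 per well) in six-well plates were treated 48 h, trypsinized, washed in PBS and stained with 5 µg/mL JC-1 for 15 min at 37 °C. Cells were rinsed three times, resuspended in prewarmed medium and analysed by flow cytometry in the FL1 and FL2 channels.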

[20] = system: MCF7; assay: Induction of apoptosis in human MCF7 cells assessed as late apoptotic cells levels at 0.5 uM incubated for 48 hrs by Annexin V-FITC and propidium iodide staining based flow cytometry (reference value: 3.08%); assay type: functional
[21] = system: MCF7; assay: Induction of apoptosis in human MCF7 cells assessed as early apoptotic cells levels at 1 uM incubated for 48 hrs by Annexin V-FITC and propidium iodide staining based flow cytometry (reference value: 3.57%); assay type: functional
[22] = system: MCF7; assay: Induction of apoptosis in human MCF7 cells assessed as reduction in Bcl2 protein levels at 1 uM incubated for 48 hrs by Western blot method; assay type: functional, cell-based; summary of the method: as §2
[23] = system: MCF7; assay: Induction of cell cycle arrest in human MCF7 cells assessed as accumulation at G2/M phase at 0.5 uM incubated for 48 hrs by propidium iodide staining based flow cytometry (reference value: 11.98%); assay type: functional; summary of the method: as §1
[24] = system: MCF7; assay: Induction of cell cycle arrest in human MCF7 cells assessed as accumulation at G0/G1 phase at 1 uM incubated for 48 hrs by propidium iodide staining based flow cytometry (reference value: 77.79%); assay type: functional; summary of the method: as §1
[25] = system: MCF7; assay: Induction of ROS generation in human MCF7 cells at 0.5 uM incubated for 48 hrs by DCFDA dye based flow cytometry (reference value: 1.2%); assay type: functional
[26] = system: HepG2; assay: Anti-proliferative activity against human HepG2 cells incubated for 48 hrs by SRB assay; assay type: functional; conditions: HepG2, 48 h; summary of the method: as §3
[27] = system: MCF7; assay: Induction of apoptosis in human MCF7 cells assessed as increase in p53 protein levels at 1 uM incubated for 48 hrs by Western blot method; assay type: functional, cell-based; summary of the method: as §2
[28] = system: MCF7; assay: Induction of apoptosis in human MCF7 cells assessed as induction of caspase-9 activity at 1 uM incubated for 48 hrs by ELISA method relative to control; assay type: functional
Summary of the method: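 MCF-7 cells were treated for 48 h, pelleted, washed in PBS and lysed for 15 min. After centrifugation at 20,000 rpm for 15 min, caspase-9 activity in the supernatant was measured with a kit ELISA and expressed relative to untreated control. Mean ± SD of two experiments run in triplicate.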

[29] = system: MCF7; assay: Induction of apoptosis in human MCF7 cells assessed as increase in Bax protein levels at 1 uM incubated for 48 hrs by Western blot method; assay type: functional, cell-based; summary of the method: as §2

| Compound | Activity [1] | Activity [2] | Activity [3] | Activity [4] | Activity [5] | Activity [6] | GI50 [7] | Activity [8] | Activity [9] | Activity [10] | Activity [11] | Activity [12] | Activity [13] | GI50 [14] | GI50 [15] | Activity [16] | Activity [17] | Activity [18] | inhibition [19] | Activity [20] | other results |
| --- | --- | --- | --- | --- | --- | --- | --- | --- | --- | --- | --- | --- | --- | --- | --- | --- | --- | --- | --- | --- | --- |
| COc1ccc(F)cc1C1=C(c2ccccc2)C2(C=CC(=O)C=C2)OC1=O | 81.44% | 2.2% | 2.89% | Active | Active | 1.12% | 900 nM | 4.22% | 64.39% | 57.4% | 3.25% | 4.77% | 24.21% | 4600 nM | 1000 nM | 1.69% | 86.85% | 1.3% | Active | 7.25% | Activity [21]: 6.64%; Activity [22]: Active; Activity [23]: 9.63%; Activity [24]: 88.42%; Activity [25]: 16.2%; GI50 [26]: 1400 nM; Activity [27]: Active; fold change (FC) [28]: 2; Activity [29]: Active |
| O=C1C=CC2(C=C1)OC(=O)C(c1ccc([N+](=O)[O-])cc1)=C2c1ccccc1 | 84.21% | 0.76% | 4.38% | Active | Active | 0.34% | 1900 nM | 5.87% | 57.24% | 78.5% | 3.69% | 3.77% | 28.87% | 4000 nM | 1000 nM | 1.96% | 85.41% | 1.75% | Active | 6.76% | Activity [21]: 10.13%; Activity [22]: Active; Activity [23]: 3.35%; Activity [24]: 89.15%; Activity [25]: 30.4%; GI50 [26]: 1500 nM; Activity [27]: Active; fold change (FC) [28]: 2; Activity [29]: Active |
